Source: PubChem
DTT redox prof: compounds producing H2O2 with reducing agent – biochemical, NIH compound library profiling, artefact control for MLSCN library redox annotation, primary screen | DTT-dependent redox cycling H2O2, phenol red/HRP absorbance; 100% = 100 µM peroxide control, 0% = buffer | activation, % at 10 µM | actives 0.03% (n = 200,000) | AID 878;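 active = activation of at least 50% relative to the plate's high and low controls in the primary single-dose screen; inactive = activation below 50%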;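 also: compound incubated with DTT at 0.8 mM final as the reducing agent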
Diaph inh CS: counter-screen for diaphorase-based assays: diaphorase inhibitors and chemical oxidizers | diaphorase resazurin-to-resorufin fluorescence, NADH, 16 min; bacterial (C. kluyveri) enzyme, not human | inhibition, % at 20 µM | actives 0.69% (n = 190,000);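 active = primary screen inhibition at 20 µM above a set limit, cut at about 50% in these data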
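System: Bacterial diaphorase enzyme (C. kluyveri) | Incubation: 16-min room-temperature incubation before reading | Benchmarks: No-NADH positive control and DMSO neutral control | Measured by: Resorufin fluorescence 544/590 nm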
Diaph act CS: counter-screen for diaphorase-based assays: diaphorase activators and chemical reducers. actives 0.005% (n = 190,000). Diaphorase/resazurin coupled assay, resorufin fluorescence, 16 min; hits give high values; 1 = vehicle wells, 0 = NADH-free wells. AID 1229. activation factor at 20 µM;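 active = diaphorase activity raised at least twofold by the compound at 20 µM; inactive = activation factor below 2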
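test system = bacterial diaphorase enzyme (C. kluyveri) | quantity = enzyme 0.07 U/mL final | reagent = NADH substrate 0.114 mM plus resazurin dye 0.1 mM, final | incubation = 16 min enzyme reaction, ambient temperature | buffer or medium = HEPES pH 7.4 buffer with MgCl2 and Tween 20 | signal = fluorescence of resorufin, 544 nm excitation, 590 nm emission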
L major viab: reduces viability of Leishmania major promastigotes; resazurin fluorescence viability; inhibition, % at 10 µM; AID 1063; actives 9% (n = 200,000);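 also: promastigotes grown with compound for 44 hours at 28 °C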
PfG6PD inh: PfG6PD (Plasmodium falciparum) enzyme inhibition; inhibition, % at 20 µM; PfGluPho enzyme, NADPH resazurin-diaphorase fluorescence; actives 0.78% (n = 350,000); AID 504690;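 active = inhibition reaching at least a set limit at 20 µM in the primary screen, cut at about 59% in these data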
G6PDH CS: counter-screen for G6PDH assay hits: L. mesenteroides G6PDH inhibition | Purified L. mesenteroides G6PDH, diaphorase/resazurin coupled fluorescence, 45 min | inhibition, % at 5 µM | AID 1020 | actives 0.12% (n = 200,000)
A number is an active result; – = inactive; · = not tested or not shown. This excerpt belongs to a sample that is enriched for hits. Rule as the data show it, unless noted: active = inhibition above about 50%; inactive = the rest.

SMILES | DTT redox prof | Diaph inh CS | Diaph act CS | L major viab | PfG6PD inh | G6PDH CS
CCCN(C(=O)CSc1ncccn1)C1CCS(=O)(=O)C1 (stereo not given) | · | · | · | · | – | ·
O=C1c2cccnc2-c2ncccc21 | – | – | – | – | – | –
CN1CCN(C2=Cc3ccccc3Sc3cc(F)ccc32)CC1 | – | – | – | 100 | – | –
COc1ccc(-c2ccccc2)cc1NCc1ccc(OC)c(OC)c1 | – | – | – | 99 | – | –
CCOC(=O)c1c(C)n(C)c2ccc(OCC(O)Cn3c(C)nc4ccccc43)cc12 (stereo not given) | – | – | – | – | – | –
COc1cccc(OCCCCCCN2CCOCC2)c1 | – | – | – | 99.8 | – | –
O=C1CCCN1S(=O)(=O)c1ccc(F)cc1 | · | · | · | · | – | ·
CCCc1cc(C(=O)N2CCN(c3ccc(C(F)(F)F)cn3)CC2)sc1C | · | · | · | · | – | ·
COc1ccc(OCC(O)Cn2c(=N)n(CCN3CCCCC3)c3ccccc32)cc1 (stereo not given) | – | – | – | 100 | – | –
COC(=O)c1cccc(NC(=O)CCNC(=O)c2ccc([N+](=O)[O-])cc2)c1 | – | – | – | – | – | –
Cc1ccccc1OCCn1cc(C(=S)N2CCCC2)c2ccccc21 | – | · | · | – | – | ·
COC(=O)c1cc(OC)c(OC)cc1NC(=S)N1CCCC1 | – | – | – | 87.9 | – | –
COc1ccc(C(=O)N2CCc3ccc(NC(=O)c4ccccn4)cc3C2)cc1F | · | · | · | · | – | ·
C[C@]12CCC[C@H](O1)c1c(cc3c(c1O)C(=O)c1c(O)cc(O)cc1C3=O)O2 | · | · | · | · | – | ·
CCOC(=O)C1CCN(Cc2cnc(Oc3ccc(N)cc3)s2)CC1 | – | – | – | 84 | – | –
COc1ccc(N2CSC3=C(C#N)C(c4cccs4)CC(=O)N3C2)cc1 (stereo not given) | – | 52.9 | – | – | – | –
Cc1ccnc(NC(=O)c2cc([N+](=O)[O-])cc([N+](=O)[O-])c2)c1 | – | – | – | 67 | – | –
Cc1ccc(C(c2nnnn2C2CCCCC2)N2CCN3CCCC3C2)cc1 (stereo not given) | – | – | – | – | – | –
Cc1ccc(OCCOC(=O)CCc2nc3ccccc3c(=O)[nH]2)cc1 | – | – | – | – | – | –
CCC(C)Nc1c2c(nc3c(-c4ccccc4)c(C)nn13)CCC2 (stereo not given) | – | – | – | – | – | –
CC(C)COc1ccc(C/C(N)=N/n2cnnc2)cc1 | – | – | – | – | – | –
CNCc1ccc(OCc2ccccc2)c(OC)c1 | – | – | – | 80 | – | –
O=S(=O)(c1ccc(Br)cc1)N1CCCN(Cc2cccc(F)c2)CC1 | – | – | – | 86 | – | –
COc1ccc(C)cc1-n1nnnc1SCC(=O)Nc1cc(C)on1 | – | – | – | – | – | –
CCOC(=O)CNc1c(-c2ccc(Cl)cc2)nc2cnccn12 | – | – | – | – | – | –
SMILES | DTT redox prof | Diaph inh CS | Diaph act CS | L major viab | PfG6PD inh | G6PDH CS
Cc1cccc(C2=NC(C(F)(F)F)(C(F)(F)F)c3c(n(-c4ccc(F)cc4)c(=O)[nH]c3=O)N2)c1 | – | – | – | 74 | – | –
O=C(CCc1nnc(CCc2ccccc2)o1)N1CCCC1c1nccs1 (stereo not given) | – | – | – | – | – | –
CC(=O)c1ccc(-n2cc(-c3ccc(C(C)(C)C)cc3)[n+]3c2SCCC3)cc1 | – | – | – | 100.1 | – | –
O=C(N/N=C/c1cc([N+](=O)[O-])ccc1O)C1C2CCCCC21 (stereo not given) | – | – | – | 92 | · | –
C=CCc1ccccc1OCC(=O)N/N=C/c1ccc(OC(C)=O)cc1OC(C)=O | – | – | – | 97.8 | – | –
COc1cccc2c1C(=O)C=C(C)C2=O | – | – | – | 99.3 | – | 54.2
CCN(CC)CC(=O)Nc1sc(C)cc1C(=O)c1ccccc1 | · | · | · | · | – | ·
O=C(CCl)Nc1ccccc1Sc1ccc(Cl)cc1 | – | – | – | – | 86.7 | –
CC(C)NCC(O)COC1CCC(C(C)(C)C)CC1 (stereo not given) | – | – | – | 90.2 | – | –
COc1ccc(CNCC(=O)Nc2cc(OC)cc(OC)c2)cc1 | · | · | · | · | – | ·
CCOC(=O)CNC(=S)N(CCCN1CCCCCC1)Cc1cccs1 | – | – | – | 73 | – | –
